# Hits are enriched below; roughly 3.7% of the tested compounds scored in any of these assays.
# KCNK3 block: human KCNK3 channel inhibitors, primary screen, CHO cells, FluxOR thallium flux, B-score; FluxOR fluorescence; stronger effect = lower value; 0.84% of 340,000 active; Potassium channel subfamily K member 3 (Homo sapiens), O14649; B-score at 10 µM;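 active means B-score under library mean minus 4 SD, starting fluorescence ratio at most library mean plus 5 SD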;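 further: more negative B-score means stronger inhibition of thallium flux through KCNK3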
# Kir21 block: inhibitors of mouse Kir2.1 inward-rectifier potassium channel; Inward rectifier potassium channel 2 (Mus musculus), P35561; HEK293-Kir2.1, FluxOR thallium flux fluorescence; stronger effect = lower value; B-score at 10 µM; 0.85% of 310,000 active; AID 1672, 2009;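 active means fluorescence ratio B-score at or below minus 3 SD of library scores, with starting-brightness B-score within 2 SD, cut at about -4.2 in these data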;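 further: channel flux triggered by added potassium and thallium sulfate stimulus; B-score of peak minus minimum fluorescence over baseline after thallium stimulus; more negative B-score means stronger Kir2.1 block with less thallium influx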
# Target sequence (P35561 whole entry, looked up): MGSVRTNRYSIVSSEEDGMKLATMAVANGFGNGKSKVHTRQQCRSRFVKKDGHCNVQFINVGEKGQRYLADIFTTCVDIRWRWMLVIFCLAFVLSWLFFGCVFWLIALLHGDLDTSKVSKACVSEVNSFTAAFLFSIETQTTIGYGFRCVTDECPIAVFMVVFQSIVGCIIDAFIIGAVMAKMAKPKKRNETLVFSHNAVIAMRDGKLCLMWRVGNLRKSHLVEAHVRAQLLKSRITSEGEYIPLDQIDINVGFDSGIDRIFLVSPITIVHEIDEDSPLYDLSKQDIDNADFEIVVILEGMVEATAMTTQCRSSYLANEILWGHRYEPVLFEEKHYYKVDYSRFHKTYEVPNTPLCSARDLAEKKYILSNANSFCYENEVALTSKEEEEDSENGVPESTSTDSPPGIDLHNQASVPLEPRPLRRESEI
# KCNQ1 block: inhibitors of human KCNQ1 channel, primary screen, cell-based, thallium flux, high-throughput. B-score at 10 µM. AID 2642, 2010. CHO-K1 KCNQ1, FluxOR thallium flux fluorescence; stronger effect = higher value. Potassium voltage-gated channel subfamily KQT member 1 (Homo sapiens), P51787. 1.3% of 310,000 active;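 active means compounds whose thallium flux B-score, printed positive for inhibition, exceeds three library SD while starting fluorescence stays within three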;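 further: channel opened by potassium depolarization with thallium stimulus after 20 min compound exposure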
# KCNK9 block: KCNK9 potassium channel inhibitors, primary screen, HEK293 cells, thallium flux; B-score at 10 µM; 1.2% of 310,000 active; FluxOR thallium flux fluorescence; stronger effect = lower value; Potassium channel subfamily K member 9 (Homo sapiens), Q9NPC2; AID 488922, 2010;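 active means ratio B-score over 3 SD below the library mean, with starting fluorescence within 5 SD of its mean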;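 further: negative B-score means less thallium flux so channel inhibition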
# hERG protect: hERG rescue from dofetilide block, primary screen, cell-based, CHO-hERG, FluxOR thallium flux, dofetilide IC70; Voltage-gated inwardly rectifying potassium channel KCNH2 (Homo sapiens), Q12809; dofetilide IC70 present; activation (rescue from dofetilide block), less the hit threshold, % at 10 µM; 0.51% of 310,000 active;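 active means activation above the mean of controls blocked by dofetilide plus 5 SD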;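 further: thallium influx through hERG after potassium depolarization seen as dye fluorescence rise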
# KCNQ1 act: potentiators or activators of KCNQ1 channel, primary screen, cell-based, thallium flux, high-throughput; Potassium voltage-gated channel subfamily KQT member 1 (Homo sapiens), P51787; AID 2648, 2010; 0.35% of 310,000 active; B-score at 10 µM; CHO-K1 KCNQ1, thallium flux FluxOR fluorescence; stronger effect = higher value;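 active means fluorescence ratio B-score, a plate-corrected score, at least three library SD, with initial intensity B-score within 5 SD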
#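 Assay system: CHO-K1 cells stably expressing KCNQ1. Medium: assay buffer for compound exposure, DMSO matched across wells. Timing: 37 °C overnight plating, 90-min dark dye load, 20-min compound pretreatment. Signal: kinetic FluxOR fluorescence, 10 s baseline plus 110 s post-stimulus.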
# * marks the source's active call; other numbers are inactive results; i = inactive; nt = no result shown; ! = not active in a repeat.
SMILES,KCNK3 block,Kir21 block,KCNQ1 block,KCNK9 block,hERG protect,KCNQ1 act
CC(C)CC(C(=O)NC1CCCC1)N(Cc1cccs1)C(=O)c1snc(C(N)=O)c1N (stereo unspecified),i,-0.41,i,i,-32,i
COc1ccccc1NC(=O)C(=O)NNC(=O)COc1ccc2ccccc2c1,i,1.7,i,i,56*,84*
Cc1ccc(CNC(=O)C2CCCN(S(=O)(=O)N3CCC(C)CC3)C2)cc1 (stereo unspecified),i,-0.24,i,i,-9,i
Cc1ccc(S(=O)(=O)N2CCOCC2)cc1NC(=O)COC(=O)Cc1ccc(Cl)cc1,i,nt,nt,nt,nt,nt
Cc1ccccc1OCCNc1cc(N2CCNCC2)ccc1[N+](=O)[O-],nt,-8.1*,i,i,-23,i
O=C(Oc1ccc2ccccc2c1Cl)N1CCCC1,i,-0.55,i,i,-10,i
CCS(=O)(=O)n1nc(-c2ccc(Cl)cc2)nc1SCc1ccccc1,nt,-0.76,10*,i,-15,i
N#C/C(=C/c1ccc(Sc2nc3ccccc3[nH]2)o1)c1ccccc1F,i,-2.1,17*,i,-18,i
Cc1ccc(C(C)C)c(OCC(=O)Nc2ccccc2N2CCN(C)CC2)c1,i,-5.1*,i,i,-10,i
C/C(C/C(C)=C1/SC(=S)NC1=O)=C1\SC(=S)NC1=O,i,nt,nt,nt,nt,nt
O=C(CC1(CC(=O)N2CCOCC2)CCCC1)Nc1ccc(F)cc1,i,nt,nt,nt,nt,nt
Cc1nc2scc(-c3ccccc3)c2c(=O)n1N=C1C=CC(=O)C=C1,nt,-6.8*,i,i,-30,i
CCc1ccc(C(=O)OCC(=O)c2c(N)n(CC(C)C)c(=O)n(C)c2=O)cc1,i,1.8,i,i,-23,i
COc1ccc(C)cc1NC(=O)C(=O)NNC(=O)COc1ccc(Cl)cc1,i,0.12,i,i,88*,59*
O=C(NCCc1ccc(Cl)cc1)C1CCN(S(=O)(=O)c2ccc(Br)s2)CC1,i,0.16,i,i,1,i
c1ccc(CN2CCN(c3nc(-c4ccccn4)nc4ccccc34)CC2)cc1,i,-0.91,i,i,-6,i
CC1CCCCN1CCCNC(=O)c1ccc(N2CCCC2=O)cc1 (stereo unspecified),i,0.25,i,i,-13,i
COCCn1c(C)cc(/C=N/NC(=O)c2cc3ccccc3cc2O)c1C,i,nt,nt,nt,nt,nt
CC1=NN(Cc2ccccc2)C(=O)C1C(c1ccc(Cl)cc1)C(C#N)C#N (stereo unspecified),i,-5.5*,i,i,-14,i
CCCOc1ccc(C(C(=O)OCCN(CC)CC)c2ccccc2)cc1 (stereo unspecified),i,-0.79,i,i,-8,i
CCOc1cccc(C(=O)N(Cc2cccc(F)c2)C2CCS(=O)(=O)C2)c1 (stereo unspecified),i,-0.02,i,i,-9,i
CCn1c(SCC(O)c2ccccc2)nnc1-c1ccccc1 (stereo unspecified),i,0.28,i,i,-8,i
COc1ccc(Cl)cc1C(=O)NNC(=S)NC(=O)c1cc(-c2ccccc2)nc2ccccc12,i,-0.32,i,i,-5,8*
Cc1ccc(C(=O)N/N=C/c2cccc(OC(=O)/C=C/c3ccco3)c2)cn1,i,2.3,i,i,-11,i
CCOC(=O)Cc1csc(SCC(=O)Nc2cc(Cl)ccc2Oc2ccccc2)n1,i,-3.3,11*,i,-11,i
SMILES,KCNK3 block,Kir21 block,KCNQ1 block,KCNK9 block,hERG protect,KCNQ1 act
C=C[C@@]1(C)CC(=O)[C@]2(O)[C@@]3(C)[C@@H](O)CCC(C)(C)[C@@H]3[C@H](OC(C)=O)[C@H](O)[C@@]2(C)O1,i,-0.96,i,i,-13,13*
O=C(NC(=S)Nc1nc2c(s1)CCCC2)c1ccc(C(=O)c2ccccc2)cc1,i,1.9,i,i,14*,9*
O=S(=O)(NCCc1cn2ccccc2n1)c1ccc(-c2ccccc2)cc1,i,-4.2*,i,i,-11,i
Cc1cccc(/C=C/C(=O)c2ccc([N+](=O)[O-])o2)c1,i,-1.2,8*,i,-17,i
O=C(CSc1nc(=O)n2ccccc2n1)NCc1ccccc1,i,0.37,i,i,-16,8*
O=[N+]([O-])c1ccc(Nc2cccc3c2[nH]c2c(-c4ccccc4)nccc23)c([N+](=O)[O-])c1,i,nt,nt,nt,nt,nt
CCC(=O)Oc1ccc(C/C(=N\O)c2ccc(O)cc2O)o1,i,0.14,7*,i,-6,i
COc1ccc(C(=O)C[n+]2cc(-c3ccc(OC)cc3)n3c2CCCC3)cc1,i,-0.08,i,i,-5,i
CCOC(=O)c1c(C(C)(C)C)oc2ccc(OCC#N)cc12,i,0.48,6*,i,-7,i
CCOc1ccc(OCC(=O)Nc2nccs2)cc1,i,1.1,i,i,-3,i
COc1ccc(S(=O)(=O)N2CN3CCN(C3)C2)cc1,i,0.14,i,i,-4,i
O=C(Nc1cccc(-c2nnc(-c3ccco3)o2)c1)c1ccccc1,i,-1.2,i,-6.9*,-15,i
O=C(Nc1ccccc1)C1=C[C@@H](C2CCCCC2)C[C@@H](OCc2ccc(CO)cc2)O1,i,-0.02,i,-7.1*,-6,i
O=C(c1ccccc1)n1ccc(-c2cnc(-c3ccccc3)s2)n1,i,0.9,i,i,-9,i
COc1ccc(Cc2n[nH]c(=S)n2Cc2ccccc2)cc1Cl,i,-5*,i,i,-5,i
O=C(Nc1ccc([N+](=O)[O-])cn1)C1CC1,i,0.89,i,i,-5,i
Fc1ccc(C(c2nnnn2Cc2ccccc2)N2CCSCC2)cc1 (stereo unspecified),i,-0.33,i,i,-4,i
O=[N+]([O-])c1ccccc1OCC(O)CN1CCN(CC(O)COc2ccccc2[N+](=O)[O-])CC1 (stereo unspecified),i,-0.43,11*,i,-4,i

# Screening data deposited in PubChem BioAssay by Johns Hopkins Ion Channel Center.
